Consider twelve compounds from ChEMBL document CHEMBL5113395, “Azetidin-2-one-based small molecules as dual hHDAC6/HDAC8 inhibitors: Investigation of their mechanism of action and impact of dual inhibition profile on cell viability” (Eur J Med Chem, 2022).

For one series, the system named is HCT-116. As to the kind of experiment: Antiproliferation activity against human HCT-116 cells assessed as reduction in cell viability at 5 to 50 uM measured after 48 hrs by MTT assay. The class given is functional, cell-based. The settings on record: dose 5-50 µM. In outline:
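HCT116 cells in DMEM with 10% heat-inactivated FBS were seeded at 3×10^4 cells/well and treated in triplicate at 1, 5, 10 and 50 µM for 24 and 48 h. MTT at 0.5 mg/mL was added for 3 h, formazan was dissolved in DMSO, and absorbance was read at 570 nm.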

For a further series, the system named is U-937. Description: Antiproliferation activity against human U-937 cells assessed as reduction in cell viability at 5 to 50 uM measured after 48 hrs by CCK-8 assay. The series is classed as functional, cell-based. The following applies: dose 5-50 µM. The method, boiled down: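 U937 cells were exposed in triplicate to 1, 5, 10 and 50 µM for 24 and 48 h. CCK-8 (WST-8) reagent was then added, with 3 h further incubation at 37 °C, and absorbance was read at 450 nm to give viability.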

The target of series [1] is T1, Histone deacetylase 1 (Homo sapiens, UniProt Q13547). Description: Inhibition of recombinant human full length C-terminal FLAG/His-tagged HDAC1 expressed in Sf9 insect cells using ZMAL (Z-(Ac)Lys-AMC as substrate measured after 90 mins by fluorescence plate reader analysis.
T1 sequence (Q13547 whole entry): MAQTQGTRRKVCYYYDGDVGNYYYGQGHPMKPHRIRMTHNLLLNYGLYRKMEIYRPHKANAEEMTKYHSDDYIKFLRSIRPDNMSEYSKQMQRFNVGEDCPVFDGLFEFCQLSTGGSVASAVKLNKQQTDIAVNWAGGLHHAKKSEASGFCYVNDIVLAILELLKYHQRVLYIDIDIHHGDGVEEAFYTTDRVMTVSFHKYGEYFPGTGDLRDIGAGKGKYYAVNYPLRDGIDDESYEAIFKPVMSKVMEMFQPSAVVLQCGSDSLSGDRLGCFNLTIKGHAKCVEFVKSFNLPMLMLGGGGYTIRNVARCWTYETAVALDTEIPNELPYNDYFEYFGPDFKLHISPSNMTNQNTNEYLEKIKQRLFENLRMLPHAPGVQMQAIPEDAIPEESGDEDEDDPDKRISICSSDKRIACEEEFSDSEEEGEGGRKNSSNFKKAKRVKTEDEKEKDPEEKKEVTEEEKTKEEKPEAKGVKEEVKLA
Series [2] can be described thus: Cytotoxicity against mouse NIH3T3 cells assessed as inhibition of cell growth by neutral red uptake assay.
Series [3] has as its target T2, Protein deacetylase HDAC6 (Homo sapiens, UniProt Q9UBN7).
T2 sequence (Q9UBN7 whole entry): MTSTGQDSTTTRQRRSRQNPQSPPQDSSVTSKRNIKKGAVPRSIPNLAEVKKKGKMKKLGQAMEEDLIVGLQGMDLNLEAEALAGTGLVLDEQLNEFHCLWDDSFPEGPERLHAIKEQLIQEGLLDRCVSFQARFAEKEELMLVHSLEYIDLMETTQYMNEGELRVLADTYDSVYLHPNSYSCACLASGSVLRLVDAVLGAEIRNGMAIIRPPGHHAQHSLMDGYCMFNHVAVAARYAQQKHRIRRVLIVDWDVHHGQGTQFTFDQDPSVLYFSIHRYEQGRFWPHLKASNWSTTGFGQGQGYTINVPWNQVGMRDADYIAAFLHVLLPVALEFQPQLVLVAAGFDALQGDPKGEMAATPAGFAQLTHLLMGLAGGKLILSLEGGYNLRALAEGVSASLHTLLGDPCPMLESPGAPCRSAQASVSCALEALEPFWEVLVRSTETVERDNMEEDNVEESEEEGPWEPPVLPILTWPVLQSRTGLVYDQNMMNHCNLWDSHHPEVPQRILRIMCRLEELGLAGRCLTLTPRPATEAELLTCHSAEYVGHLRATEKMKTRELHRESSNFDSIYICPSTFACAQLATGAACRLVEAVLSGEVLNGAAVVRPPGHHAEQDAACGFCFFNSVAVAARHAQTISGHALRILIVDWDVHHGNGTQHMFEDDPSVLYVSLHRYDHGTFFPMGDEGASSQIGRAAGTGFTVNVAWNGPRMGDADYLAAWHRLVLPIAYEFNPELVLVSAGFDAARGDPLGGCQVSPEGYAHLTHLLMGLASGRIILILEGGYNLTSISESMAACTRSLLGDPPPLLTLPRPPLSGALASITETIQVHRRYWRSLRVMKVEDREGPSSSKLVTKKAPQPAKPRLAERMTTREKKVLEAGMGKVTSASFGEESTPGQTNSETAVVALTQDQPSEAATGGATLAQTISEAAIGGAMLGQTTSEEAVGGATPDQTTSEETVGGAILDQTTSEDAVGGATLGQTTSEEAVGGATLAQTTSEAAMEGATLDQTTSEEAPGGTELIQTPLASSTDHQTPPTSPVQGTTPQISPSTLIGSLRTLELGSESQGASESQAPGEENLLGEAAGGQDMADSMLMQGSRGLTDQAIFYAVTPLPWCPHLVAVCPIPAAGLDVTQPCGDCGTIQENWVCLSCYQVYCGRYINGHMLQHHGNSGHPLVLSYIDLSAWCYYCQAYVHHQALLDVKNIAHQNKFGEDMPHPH
As to the kind of experiment: Inhibition of recombinant human full length N-terminal GST-tagged HDAC6 expressed in Sf9 cells using ZMAL (Z-(Ac)Lys-AMC as substrate measured after 90 mins by fluorescence plate reader analysis.

The target in series [4] is T3, Histone deacetylase 8 (Homo sapiens) (UniProt Q9BY41).
T3 sequence (whole entry): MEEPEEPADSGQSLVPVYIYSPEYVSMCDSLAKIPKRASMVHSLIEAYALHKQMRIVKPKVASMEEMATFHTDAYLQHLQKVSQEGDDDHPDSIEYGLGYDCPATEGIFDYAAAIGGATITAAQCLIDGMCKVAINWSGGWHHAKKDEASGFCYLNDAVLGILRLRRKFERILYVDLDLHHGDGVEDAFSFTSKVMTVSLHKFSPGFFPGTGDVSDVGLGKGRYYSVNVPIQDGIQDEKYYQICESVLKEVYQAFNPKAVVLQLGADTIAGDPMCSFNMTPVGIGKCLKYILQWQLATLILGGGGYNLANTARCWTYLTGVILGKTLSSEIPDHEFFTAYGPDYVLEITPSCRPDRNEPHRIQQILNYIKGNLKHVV
Description: Inhibition of recombinant human HDAC8 using FLUOR DE LYS as substrate preincubated for 15 mins followed by substrate addition at 50 uM measured after 1 hrs by fluorescence plate reader analysis relative to control. The following applies: time 75.0 min. In outline:
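Kit recombinant human HDAC8 (0.45 U/reaction) was preincubated 15 min with compound (0.5% DMSO; DMSO-only control). Fluor de Lys substrate was then added at 50 µM final and the reaction ran 1 h at 30 °C. It was quenched with 2 µM TSA in Developer II for a further 1 h at 30 °C, and fluorescence read at ex 370/em 450 nm. IC50 came from nonlinear dose–response fitting.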

In series [5] the target is T4, Protein deacetylase HDAC6 (Homo sapiens) (UniProt Q9UBN7).
T4 sequence (whole entry): T2 sequence (Q9UBN7 whole entry)
As to the kind of experiment: Inhibition of recombinant human full length N-terminal GST-tagged HDAC6 expressed in Sf9 cells using ZMAL (Z-(Ac)Lys-AMC as substrate at 1 uM measured after 90 mins by fluorescence plate reader analysis relative to control.

Series [6] has as its target T1, Histone deacetylase 1. As to the kind of experiment: Inhibition of recombinant human full length C-terminal FLAG/His-tagged HDAC1 expressed in Sf9 insect cells using ZMAL (Z-(Ac)Lys-AMC as substrate at 50 uM measured after 90 mins by fluorescence plate reader analysis relative to control.
Series [7] has as its target T4, Protein deacetylase HDAC6 (Homo sapiens). As to the kind of experiment: Inhibition of recombinant human full length N-terminal GST-tagged HDAC6 expressed in Sf9 cells using ZMAL (Z-(Ac)Lys-AMC as substrate at 50 uM measured after 90 mins by fluorescence plate reader analysis relative to control.
The target is the same in series [8]. As to the kind of experiment: Inhibition of recombinant human full length N-terminal GST-tagged HDAC6 expressed in Sf9 cells using ZMAL (Z-(Ac)Lys-AMC as substrate at 10 uM measured after 90 mins by fluorescence plate reader analysis relative to control.
For series [9], the target named is T1, Histone deacetylase 1. Description: Inhibition of recombinant human full length C-terminal FLAG/His-tagged HDAC1 expressed in Sf9 insect cells using ZMAL (Z-(Ac)Lys-AMC as substrate at 1 uM measured after 90 mins by fluorescence plate reader analysis relative to control.
The target in series [10] is T1, Histone deacetylase 1. As to the kind of experiment: Inhibition of recombinant human full length C-terminal FLAG/His-tagged HDAC1 expressed in Sf9 insect cells using ZMAL (Z-(Ac)Lys-AMC as substrate at 10 uM measured after 90 mins by fluorescence plate reader analysis relative to control.

The structures appear in SMILES notation. Calls of active or inactive are those of the source. The rule behind the calls is not given here.

On to `COc1ccc(Cn2ccc3ccc(C(=O)NO)cc32)cc1`, for which the result in the series on HCT-116 and in the series with U-937 was Active.
For the compound `O=C(NO)c1ccc(COC(=O)N2CCC(N3CC(c4ccccc4)(c4ccccc4)C3=O)CC2)cc1`, the IC50 on Histone deacetylase 1 [1] was found to be 4100 nM; in series [3], 18.5 nM. Further, the CC50 in series [2] amounted to 80000 nM. Further, the inhibition in series [4] stood at 13%.
For the compound `O=C(CCc1ccc(C(=O)N2CCC(N3C(=O)[C@H](c4ccccc4)[C@H]3c3ccccc3)CC2)cc1)NO` (racemic), the inhibition in series [5] was determined as 35.9%; on Histone deacetylase 1 [6], 89.5%; in series [7], 98.4%; in [8], 85.7%; at Histone deacetylase 1 [9], 22.3%; at Histone deacetylase 1 [10] it was 66.4%.
Take `Cc1cccc(C2CC(=O)N2C2CCN(C(=O)NCc3ccc(C(=O)NO)cc3)CC2)c1` (racemic): the IC50 was determined as 3100 nM at Histone deacetylase 1 [1] and 399 nM in series [3]. For the same compound, in series [2], the CC50 stood at 100000 nM.
Turning to `O=C(NO)c1ccc(CCC(=O)N2CCC(N3C(=O)[C@H](c4ccccc4)[C@H]3c3ccccc3)CC2)cc1` (racemic), the inhibition was 69.7% in series [5]; 83.6% at Histone deacetylase 1 [6]; 102% in series [7]; 97.1% in series [8]; 17.2% on Histone deacetylase 1 [9]; 48.7% at Histone deacetylase 1 [10].
For `O=C(NO)c1ccc(/C=C/C(=O)N2CCC(N3C(=O)[C@H](c4ccccc4)[C@H]3c3ccccc3)CC2)cc1` (racemic), the IC50 in series [3] stood at 130 nM. Besides, the inhibition at Histone deacetylase 1 [6] worked out at 100%; at Histone deacetylase 1 [9] it was 49.7%; on Histone deacetylase 1 [10] it was 90.1%.
For the compound `O=C(NO)c1ccc(CC(=O)N2CCC(N3C(=O)[C@H](c4ccccc4)[C@H]3c3ccccc3)CC2)cc1` (racemic), the IC50 on Histone deacetylase 1 [1] was 5140 nM; in series [3], 121 nM. In series [2], the 50% cytotoxic concentration (CC50) worked out at 48000 nM.
In the case of `O=C(/C=C/c1ccc(C(=O)N2CCC(N3C(=O)[C@H](c4ccccc4)[C@H]3c3ccccc3)CC2)cc1)NO` (racemic), the IC50 in series [3] worked out at 168 nM. For the same compound, the results for the inhibition on Histone deacetylase 1 [6], on Histone deacetylase 1 [9] and at Histone deacetylase 1 [10] were 97.3%, 61% and 93.4%, respectively.
With `O=C(Cc1ccc(NC(=O)N2CCC(N3C(=O)[C@H](c4ccccc4)[C@H]3c3ccccc3)CC2)cc1)NO` (racemic), the inhibition turned out to be 60.2% in [5]; 82.7% at Histone deacetylase 1 [6]; 103% in series [7]; 94.2% in [8]; 23.6% at Histone deacetylase 1 [9]; 53.3% at Histone deacetylase 1 [10].
For the compound `O=C(CCCCCCC(=O)Nc1ccccc1)NO`, the result in the series with HCT-116 and in the series on U-937 was Active.
For `O=C(NO)c1ccc(NC(=O)N2CCC(N3C(=O)[C@H](c4ccccc4)[C@H]3c3ccccc3)CC2)cc1` (racemic), the figures for the IC50 (on Histone deacetylase 1 [1]; in series [3]) were 1270 nM and 203 nM, respectively.
Consider `O=C(NO)c1ccc(CNC(=O)N2CCC(N3C(=O)CC3c3cccc(Cl)c3)CC2)cc1` (racemic), for which the IC50 is 15100 nM on Histone deacetylase 1 [1] and 270 nM in [3].
